For 17 compounds, fold change (FC), IC50 and Ratio results are on record in ChEMBL document CHEMBL3272006, “Synthesis of some 1, 8- and 2, 8-disubstituted derivatives of adenosine cyclic 3', 5'-phosphate and their interaction with some enzymes of cAMP metabolism” (J Med Chem, 1976).

The species entered for one assay is Oryctolagus cuniculus. Kind of assay: Activity of rabbit kidney PDE assessed as enzyme-mediated compound hydrolysis after 10 to 60 mins by colorimetric assay relative to cAMP. Type of assay: tissue-based. The essentials:
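Rabbit kidney enzyme; 0.60 ml mix with 3.0 µmol cyclic nucleotide (5 mM), 3.0 µmol Tris HCl pH 7.5, 6 µmol MgCl2, 0.1–0.3 mg protein. Incubated usually 10–60 min, stopped by heating, bacterial alkaline phosphatase added, released phosphate read colorimetrically. Rate expressed relative to cAMP hydrolysis (nmol 5'-AMP per min).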

Assay [1] can be described thus: Inhibition of bovine heart PDE assessed as inhibition 8-[3H]-cAMP substrate hydrolysis. On the set-up: species or system Bos taurus. As to conditions: read-out: I50. The essentials:
(§1)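 Beef heart or rabbit lung enzyme; 0.5 ml with 25 µmol Tris HCl pH 7.5, 5 µmol MgCl2, 20–200 µg protein, 80 pmol 8-[3H]cAMP, varying inhibitor levels. Times set by pilot runs. Heat stop, snake venom 5'-nucleotidase converts product to nucleoside, unreacted cyclic nucleotide bound to Dowex-1, nucleoside radioactivity counted. Nucleotidase interference checked with [14C]-5'-AMP.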

Assay [2] in a line: Inhibition of rabbit lung PDE assessed as inhibition 8-[3H]-cAMP substrate hydrolysis. On the set-up: species or system Oryctolagus cuniculus. The note with it: read-out: I50. The essentials:
as §1

The species entered for the next assay is Bos taurus. In words: Ratio of Ka for cAMP to Ka for compound for bovine brain protein kinase in presence of 0.5 nmol [32P]ATP-gamma by liquid scintillation spectrometer.

Each structure is given as a SMILES string. A value given as a limit tells only on which side of the number the result lay.

As for `Nc1c2ncn([C@@H]3O[C@@H]4COP(=O)(O)O[C@H]4[C@H]3O)c2nc[n+]1[O-]`, the fold change (FC) in the assay filed under Oryctolagus cuniculus amounted to 0.33. Also, the IC50 in assay [1] turned out to be 50 µM; in assay [2], 35 µM. Further, in the assay listed under Bos taurus, the Ratio stood at 0.45.
On to `CCCCc1nc(N)c2ncn([C@@H]3O[C@@H]4COP(=O)(O)O[C@H]4[C@H]3O)c2n1`, for which the fold change (FC) in the assay listed under Oryctolagus cuniculus stood at 0.64. For the same compound, the IC50 was found to be 10 µM in assay [1] and 3 µM in assay [2]. Further, in the assay filed under Bos taurus, the Ratio was determined as 0.46.
For `Nc1c2nc(Br)n([C@@H]3O[C@@H]4COP(=O)(O)O[C@H]4[C@H]3O)c2nc[n+]1[O-]`, the fold change (FC) in the assay filed under Oryctolagus cuniculus was below 0.05. The IC50 in assay [1] came out at 59 µM; in assay [2], 400 µM. In addition, the Ratio in the assay listed under Bos taurus was determined as 0.15.
With `Cc1nc(N)c2nc(Br)n([C@@H]3O[C@@H]4COP(=O)(O)O[C@H]4[C@H]3O)c2n1`, the fold change (FC) in the assay filed under Oryctolagus cuniculus was 0.15. Moreover, the IC50 in assay [1] turned out to be 30 µM; in assay [2], 25 µM. Moreover, in the assay filed under Bos taurus, the Ratio came to 3.4.
Consider `Cc1nc(N)c2nc(Sc3ccc(Cl)cc3)n([C@@H]3O[C@@H]4COP(=O)(O)O[C@H]4[C@H]3O)c2n1`, for which, in the assay listed under Oryctolagus cuniculus, the fold change (FC) is 0.05. Besides, the IC50 amounted to 5 µM in assay [1] and 33 µM in assay [2]. In addition, the Ratio in the assay listed under Bos taurus was determined as 2.3.
On to `Cc1nc(N)c2nc(N=[N+]=[N-])n([C@@H]3O[C@@H]4COP(=O)(O)O[C@H]4[C@H]3O)c2n1`, for which the fold change (FC) in the assay filed under Oryctolagus cuniculus came to 0.16. Further, the IC50 in assay [1] turned out to be 50 µM; in assay [2], 67 µM. Also, in the assay filed under Bos taurus, the Ratio turned out to be 0.45.
For the compound `Nc1ncnc2c1nc(Sc1ccc(Cl)cc1)n2[C@@H]1O[C@@H]2COP(=O)(O)O[C@H]2[C@H]1O`, the fold change (FC) in the assay listed under Oryctolagus cuniculus was below 0.05. In addition, the IC50 in assay [2] was 200 µM. The Ratio in the assay listed under Bos taurus worked out at 18.
For the compound `Cc1nc(N)c2nc(SCc3ccccc3)n([C@@H]3O[C@@H]4COP(=O)(O)O[C@H]4[C@H]3O)c2n1`, in the assay listed under Oryctolagus cuniculus, the fold change (FC) is 0.05. In addition, the values for the IC50 in assay [1] and in assay [2] were 4.3 µM and 9.5 µM, respectively. In addition, the Ratio in the assay listed under Bos taurus stood at 0.95.
`Cn1cnc2c(nc(SCc3ccccc3)n2[C@@H]2O[C@@H]3COP(=O)(O)O[C@H]3[C@H]2O)c1=N`: the figures for the IC50 in assay [1] and in assay [2] were 67 µM and 61 µM, respectively. Besides, in the assay filed under Bos taurus, the Ratio amounted to 1.3.
As for `CCCCc1nc(N)c2nc(Br)n([C@@H]3O[C@@H]4COP(=O)(O)O[C@H]4[C@H]3O)c2n1`, in the assay filed under Oryctolagus cuniculus, the fold change (FC) is below 0.05. Further, the IC50 in assay [1] is 11 µM; in assay [2] it was 17 µM. Besides, in the assay listed under Bos taurus, the Ratio was 0.66.
In the case of `Nc1ncnc2c1nc(Br)n2[C@@H]1O[C@@H]2COP(=O)(O)O[C@H]2[C@H]1O`, in the assay filed under Oryctolagus cuniculus, the fold change (FC) was below 0.05. The IC50 in assay [2] was 40 µM. Besides, in the assay filed under Bos taurus, the Ratio came to 2.9.
In the case of `Cn1cnc2c(ncn2[C@@H]2O[C@@H]3COP(=O)(O)O[C@H]3[C@H]2O)c1=N`, the fold change (FC) in the assay filed under Oryctolagus cuniculus worked out at 0.16. Also, the IC50 in assay [1] amounted to 80 µM; in assay [2], 65 µM. For the same compound, the Ratio in the assay listed under Bos taurus was found to be 0.012.
For `Cc1nc(N)c2ncn([C@@H]3O[C@@H]4COP(=O)(O)O[C@H]4[C@H]3O)c2n1`, in that order: 0.83, 1.1 µM, 1.6 µM and 0.16.
Consider `CCCCc1nc(N)c2nc(Sc3ccc(Cl)cc3)n([C@@H]3O[C@@H]4COP(=O)(O)O[C@H]4[C@H]3O)c2n1`, for which the fold change (FC) in the assay filed under Oryctolagus cuniculus was below 0.05. Besides, the IC50 in assay [1] came out at 5 µM; in assay [2] it was 11 µM. Also, the Ratio in the assay filed under Bos taurus came to 2.2.
Regarding `CCCCc1nc(N)c2nc(SCc3ccccc3)n([C@@H]3O[C@@H]4COP(=O)(O)O[C@H]4[C@H]3O)c2n1`, in the assay filed under Oryctolagus cuniculus, the fold change (FC) was below 0.05. Also, the IC50 is 7.1 µM in assay [1] and 9.5 µM in assay [2]. Moreover, the Ratio in the assay filed under Bos taurus was found to be 1.1.
For the compound `[N-]=[N+]=Nc1nc2c(N)ncnc2n1[C@@H]1O[C@@H]2COP(=O)(O)O[C@H]2[C@H]1O`, the fold change (FC) in the assay filed under Oryctolagus cuniculus is below 0.05. In addition, the IC50 worked out at 43 µM in assay [1] and 80 µM in assay [2]. The Ratio in the assay filed under Bos taurus was found to be 0.68.
Regarding `Nc1ncnc2c1nc(SCc1ccccc1)n2[C@@H]1O[C@@H]2COP(=O)(O)O[C@H]2[C@H]1O`, the fold change (FC) in the assay listed under Oryctolagus cuniculus is below 0.05. Moreover, the IC50 in assay [1] came to 17 µM; in assay [2], 53 µM. The Ratio in the assay listed under Bos taurus turned out to be 2.1.
